Assay results: ChEMBL document CHEMBL1629663, “Postantibiotic effects of telavancin against 16 gram-positive organisms” (Antimicrob Agents Chemother, 2009)
In brackets after ≈: the same amount, converted by molar mass.

Tests used:
Format in all cases: functional
[1] = tested on: Staphylococcus aureus; assay: Antimicrobial activity against vancomycin-susceptible-, methicillin-resistant Staphylococcus aureus 1130 assessed as post-antibiotic effect at 10 times MIC pre-exposed to Telavancin for 1 hr by plate counting method
Method in brief: (§1)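 Direct colony suspensions (~5 × 10^6 CFU/ml) were exposed to 10× MIC for 1 h at 35°C with shaking in Mueller-Hinton broth, then diluted 1:1,000 to remove drug. Viable plate counts were taken before exposure, at 0 h, then every 2 h until turbidity reached McFarland 1. PAE = T − C, the time for counts to rise 1 log10 versus the unexposed control. Two separate experiments were run.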

[2] = tested on: Staphylococcus aureus; assay: Antimicrobial activity against vancomycin-susceptible-, methicillin-resistant Staphylococcus aureus ATCC 33591 assessed as post-antibiotic effect at 10 times MIC pre-exposed to Telavancin for 1 hr by plate counting method; method in brief: as §1
[3] = tested on: Staphylococcus aureus; assay: Antimicrobial activity against vancomycin-susceptible-, methicillin-resistant Staphylococcus aureus 1306 assessed as time required to induce post antibiotic sub-MIC effect at 0.3 times MIC […] by plate counting method
Method in brief: (§2)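 After 1 h preexposure to 10× MIC at 35°C and 1:1,000 dilution, cultures were split, and drug was re-added to final 0.2, 0.3 or 0.4× MIC, with a drug-free tube. Viable counts were taken every 2 h until McFarland 1 turbidity. Duration was derived from log10 CFU/ml versus time curves. Two experiments were run, each with a new inoculum.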

[4] = tested on: Staphylococcus aureus; assay: Antimicrobial activity against heterogenous vancomycin-intermediate-, methicillin-resistant Staphylococcus aureus 618 assessed as time required to induce sub-MIC effect at 0.2 times MIC exposed for 2 hrs by plate counting method
Method in brief: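 SME, viable plate count method: no prior drug exposure. About 5 × 10^6 CFU/ml in Mueller-Hinton broth at 35°C received 0.2, 0.3 or 0.4× MIC, alongside a drug-free tube. Counts were taken at the start, then every 2 h until McFarland no. 1 turbidity, as log10 CFU/ml against time. Two separate experiments, each with a new inoculum.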

[5] = tested on: Staphylococcus aureus; assay: Antimicrobial activity against vancomycin-intermediate-, methicillin-resistant Staphylococcus aureus 555 by microdilution method
[6] = tested on: Staphylococcus aureus; assay: Antimicrobial activity against vancomycin-intermediate-, methicillin-resistant Staphylococcus aureus 555 assessed as time required to induce post antibiotic sub-MIC effect at 0.2 times MIC […] by plate counting method
Method in brief: (§3)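 PAE was first induced with 10× MIC for 1 h at 35°C (inoculum about 5 × 10^6 CFU/ml, Mueller-Hinton broth) and ended by 1:1,000 dilution. Cultures were then split and given 0.2, 0.3 or 0.4× MIC, with one tube left without drug. Viable counts were taken before exposure, after dilution, then every 2 h until McFarland no. 1 turbidity. Two separate experiments, each with a new inoculum.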

[7] = tested on: Staphylococcus aureus; assay: Antimicrobial activity against vancomycin-intermediate-, methicillin-resistant Staphylococcus aureus 770 assessed as time required to induce post antibiotic sub-MIC effect at 0.2 times MIC pre-exposed to Telavancin […] by plate counting method; method in brief: as §3
[8] = tested on: Staphylococcus aureus; assay: Antimicrobial activity against vancomycin-resistant-, methicillin-resistant Staphylococcus aureus 510 assessed as time required to induce sub-MIC effect at 0.4 times MIC exposed for 2 hrs by plate counting method
Method in brief: (§4)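 Sub-MIC effect: cultures not preexposed to drug were diluted and handled as in the PA-SME procedure in Mueller-Hinton broth with final 0.2, 0.3 or 0.4× MIC, plus a drug-free control. Viable plate counts were taken every 2 h until McFarland 1 turbidity. Duration was derived from growth curves. Two experiments were run, each with a new inoculum.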

[9] = tested on: Enterococcus faecalis; assay: Antimicrobial activity against Enterococcus faecalis ATCC 29212 assessed as time required to induce post antibiotic sub-MIC effect at 0.2 times MIC […] by plate counting method
Method in brief: (§5)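 Mueller-Hinton broth cultures of about 5 × 10^6 CFU/ml were pre-exposed to telavancin at 10× MIC for 1 h at 35°C, then diluted 1:1,000. Telavancin was re-added to final 0.2, 0.3 or 0.4× MIC, alongside a drug-free tube. Viable counts were taken before exposure, after dilution, then every 2 h until McFarland no. 1 turbidity. Duration comes from log10 CFU/ml-versus-time plots; two separate experiments with fresh inocula.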

[10] = tested on: Enterococcus faecium; assay: Antimicrobial activity against Enterococcus faecium HMC 588 assessed as time required to induce post antibiotic sub-MIC effect at 0.3 times MIC […] by plate counting method; method in brief: as §5
[11] = tested on: Staphylococcus aureus; assay: Antimicrobial activity against vancomycin-intermediate-, methicillin-resistant Staphylococcus aureus 770 assessed as time required to induce post antibiotic sub-MIC effect at 0.3 times MIC […] by plate counting method; method in brief: as §3
[12] = tested on: Staphylococcus aureus; assay: Antimicrobial activity against vancomycin-susceptible-, methicillin-resistant Staphylococcus aureus 1130 assessed as time required to induce sub-MIC effect at 0.4 times MIC exposed for 2 hrs by plate counting method; method in brief: as §4
[13] = tested on: Staphylococcus aureus; assay: Antimicrobial activity against vancomycin-susceptible-, methicillin-resistant Staphylococcus aureus ATCC 33591 assessed as time required to induce post antibiotic sub-MIC effect at 0.3 times MIC […] by plate counting method; method in brief: as §2
[14] = tested on: Enterococcus faecalis; assay: Antimicrobial activity against Enterococcus faecalis HMC 571 assessed as time required to induce post antibiotic sub-MIC effect at 0.2 times MIC pre-exposed to Telavancin […] by plate counting method; method in brief: as §5
[15] = tested on: Staphylococcus aureus; assay: Antimicrobial activity against heterogenous vancomycin-intermediate-, methicillin-resistant Staphylococcus aureus 873 assessed as time required to induce post antibiotic sub-MIC effect at 0.4 times MIC […] by plate counting method; method in brief: as §3
[16] = tested on: Staphylococcus aureus; assay: Antimicrobial activity against heterogenous vancomycin-intermediate-, methicillin-resistant Staphylococcus aureus 618 assessed as post-antibiotic effect at 10 times MIC pre-exposed to Telavancin for 1 hr by plate counting method
Method in brief: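 Viable plate count method in Mueller-Hinton broth. Direct colony suspension inoculum of about 5 × 10^6 CFU/ml was exposed to 10× MIC for 1 h at 35°C in a shaking water bath, then diluted 1:1,000 to remove drug. Counts were taken before exposure, at 0 h, then every 2 h until McFarland no. 1 turbidity. PAE = T − C, the time to a 1 log10 rise versus an unexposed growth control.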

[17] = tested on: Enterococcus faecium; assay: Antimicrobial activity against Enterococcus faecium HMC 588 assessed as time required to induce sub-MIC effect at 0.2 times MIC exposed for 2 hrs by plate counting method
Method in brief: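 Unexposed Mueller-Hinton broth cultures (about 5 × 10^6 CFU/ml, 35°C) were handled as in the PA-SME set but without the 10× MIC pre-exposure. They were diluted 1:1,000, then given telavancin at final 0.2, 0.3 or 0.4× MIC, with a drug-free control. Viable counts were taken every 2 h until McFarland no. 1 turbidity. Effect duration comes from log10 CFU/ml-time plots; two separate experiments with new inocula.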

[18] = tested on: Staphylococcus aureus; assay: Antimicrobial activity against vancomycin-intermediate-, methicillin-resistant Staphylococcus aureus 770 assessed as time required to induce sub-MIC effect at 0.4 times MIC exposed for 2 hrs by plate counting method; method in brief: as §4
[19] = tested on: Staphylococcus aureus; assay: Antimicrobial activity against vancomycin-susceptible-, methicillin-resistant Staphylococcus aureus 1130 assessed as time required to induce sub-MIC effect at 0.2 times MIC exposed for 2 hrs by plate counting method; method in brief: as §4
[20] = tested on: Staphylococcus aureus; assay: Antimicrobial activity against vancomycin-susceptible-, methicillin-resistant Staphylococcus aureus 1307 assessed as post-antibiotic effect at 10 times MIC pre-exposed to Telavancin for 1 hr by plate counting method; method in brief: as §1

## CCCCCCCCCCNCCN[C@@]1(C)C[C@H](O[C@H]2[C@H](Oc3c4cc5cc3Oc3ccc(cc3Cl)[C@@H](O)[C@@H](NC(=O)[C@@H](CC(C)C)NC)C(=O)N[C@@H](CC(N)=O)C(=O)N[C@H]5C(=O)N[C@H]3C(=O)N[C@H](C(=O)N[C@H](C(=O)O)c5cc(O)c(CNCP(=O)(O)O)c(O)c5-c5cc3ccc5O)[C@H](O)c3ccc(c(Cl)c3)O4)O[C@H](CO)[C@@H](O)[C@@H]2O)O[C@@H](C)[C@H]1O [TELAVANCIN]
[1]
  PAE: 1.4 h
[2]
  PAE: 1.5 h
[3]
  PAE: 5.4 h
[4]
  PAE: 0.3 h
[5]
  MIC: 0.5 µg/mL (≈ 0.285 µM)
[6]
  PAE: 5.9 h
[7]
  PAE: 3.8 h
[8]
  PAE: 3.6 h
[9]
  PAE: 5.3 h
[10]
  PAE: 8.9 h
[11]
  PAE: 6.3 h
[12]
  PAE: 6.5 h
[13]
  PAE: > 10 h
[14]
  PAE: 3.9 h
[15]
  PAE: 6.7 h
[16]
  PAE: 1.7 h
[17]
  PAE: 1.2 h
[18]
  PAE: 0.8 h
[19]
  PAE: 0 h
[20]
  PAE: 1.1 h
